Laboratory results reported in the RNAGym collection of RNA variant scans (doi:10.1126/science.aae0568).
Variants at the floor of the assay were thinned out.

B1: tRNA (parent)
chain: GUUCCGUUGGCGUAAUGGUAACGCGUCUCCCUCCUAAGGAGAAGACUGCGGGUUCGAGUCCCGUACGGAACG

Variants of: B1
Test: yeast fitness relative to wild type (ratio to wild type); higher = fitter; tRNA-Arg(CCU), competitive growth, 37 C, YPD
In short: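 Amplicons of the tRNA-Arg(CCU) gene were sequenced, 100-nucleotide paired-end, from the start population and from each end population of a pooled yeast competition. The competition, in six parallel replicates, lasted 24 hours in YPD at 37°C. Fitness relative to wild type was calculated from changes in genotype frequencies. Genotypes had to have ≥ 100 starting reads, and estimates < 0.5 were set to 0.5.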

Variant	yeast fitness
GUUCCGUUGGCGUAAUGGGAACGCGUCUCCCUCCUAAGGAGAAGACUGUUGGUUCGAGUCCCGUACGGAACG	≤ 0.5
GUUCCGUUGGCGUAAUGGGAACGCGUCUCCCUCCUAAGGAGAAGACUGUGGGUCCGAGUCCAGUACGGAACG	≤ 0.5
GUUCCGUUGGCGUAAUGGGAACGCGUCUCCCUCCUAAGGAGAAGACUGCGGGUUGGAGUCCCGUACGGAACG	0.651
GUUCCGUUGGCGUAAUGGGAACGCGUCUCCCUCCUAAGGAGAAGACUGCGGGUUCGAGUCCCGUAAGGAACG	0.53
GUUCCGUUGGCGUAAUGGGAACGCGUCUCCCUCCUAAGGAGAAGACUGCGGGUUCGAGUCCCGUAUGGAACG	0.831
GUUCCGUUGGCGUAAUGGGAACACGUCUCCCUCCGAAGGAGAAGACUGCGGGUUCGAGUCCCGUACGGAACG	≤ 0.5
GUUCCGUUGGCGUAAUGGGAACGCAUCUCCCUCCUAAGGAGAAGACUGCGGGUUCGAGUCCCGUACGGAACG	0.958
GUUCCGUUGGCGUAAUGGGAACGCAUCUCCCUCCUAAGAAGAAGACUGCGGGUUCGAGUCCCGUACGGAACG	0.597
GUUCCGUUGGCGUAAUGGGAACGCAUCUCCCUCCUAAGGAGAAGACUGCGGGUUCGAGUCCCGUACAGAACG	0.934
GUUCCGUUGGCGUAAUGGGAACGCGUCUCCCUCCUAACGAGAAGACUGCGGGUUCGAGUCCCGUACGGAUCG	0.501
GUUCCGUUGGCGUAAUGGGAACGCGUCUCCCUCCUAAGAAGAAGACUGCGGGUUCGAGUCCCGUACGGAACG	1.07
GUUCCGUUGGCGUAAUGGGAACGCGUCUCCCUCCUAAGCAGAAGACUGCGGGUUCGAGUCCCGUACGGAACG	0.75
GUUCCGUUGGCGUAAUGGGAACGCGUCUCCCUCCUAAGGACAAGACUGCGGGUUCGAGUCCCGUACGGAACG	0.622
GUUCCGUUGGCGUAAUGGGAACGCGUCUCCCUCCUAAGGACAUGACUGCGGGUUCGAGUCCCGUACGGAACG	0.512
GUUCCGUUGGCGUAAUGGGAACGCGUCUCCCUCCUAAGGAUAAGACUGCGGGUUCGAGUCCCGUACGGAACG	0.691
GUUCCGUUGGCGUAAUGGGAACGCGUCUCCCUCCUAAGGAGAAAACUGCGGGUUCGAGUCCCGUACGGAACG	0.953
GUUCCGUUGGCGUAAUGGGAACGCGUCUCCCUCCUAAGGAGAAAACUACCGGUUCGAGUCCCGUACGGAACG	≤ 0.5
GUUCCGUUGGCGUAAUGGGAACGCGUCUCCCUCCUAAGGAGAAGACUAAGGGUUCGAGUCCCGUACGGAACG	0.574
GUUCCGUUGGCGUAAUGGGAACGCGUCUCCCUCCUAAGGAGAAGACUGCACGUUGGAGUCUCGUACGGAACG	≤ 0.5

Variant	yeast fitness
GUUCCGUUGGCGUAAUGGGAACGCGUCUCCCUCCUAAGGAGAAGACUGCGCGUUCGAGUCCCGUACGGAACG	0.537
GUUCCGUUGGCGUAAUGGGAACGCGUCUCCCUCCUAAGGAGAAGACUGCGGGUUCAAGUCCCGUACUGAACG	≤ 0.5
GUUCCGUUGGCGUAAUGGGAACGCGUCUCCCUCCUAAGGAGAAGACUGCGGGUUCGAAUCCCGUAUGGAACG	0.857
GUUCCGUUGGCGUAAUGGGAACGCGUCUCCCUCCUAAGGAGAAGACUGCGGGUUCGACUCCCGUACGGAACG	1.03
GUUCCGUUGGCGUAAUGGGAACGCGCCUGCCUCCUAAGGAGAAGACUGCGGGUUCGUGUCCCGUACGGUCCG	≤ 0.5
GUUCCGUUGGCGUAAUGGGAACGCGUCCCCCUCCUAGGGAGAAGACUGCGGGUUCGAGUCCCGUAUGGUACG	0.524
GUUCCGUUGGCGUAAUGGGAACGCGUCUCCCACCUAAGGAGAAGACUGCGGGUUCGAGUCCCGUACGGAACG	0.735
GUUCCGUUGGCGUAAUGGGAACGCGUCUCCCCCCUAAGGAGAAGACUGCGGGUUCGAGUCCCGUACGGAACG	1.04
GUUCCGUUGGCGUAAUGGGAACGCGUCUCCCCCCUAAGGAGAAGACUGCGGAUUCGACUCCCGUACGGAACG	≤ 0.5
GUUCCGUUGGCGUAAUGGGAACGCGUCUCCCGCCUAAGGAGAAGACUGCGGGGUCGAGUCCCGUACGGAACG	≤ 0.5
GUUCCGUUGGCGUAAUGGGAACGCGUCUCCCUCCCAAGGUGAAGACUGCGGGUUCGAGUCCCGUACGGAACG	≤ 0.5
GUUCCGUUGGCGUAAUGGGAACGCGUCUCCCUCCCAAGGAGAUGACUGCGGGUUCGAGUCCCGUGCGAAACG	≤ 0.5
GUUCCGUUGGCGUAAUGGGAACGCGUCUCCCUCCUAAGGAGAAGACCGCGGGUUCGAGUCCCGUACGGAACG	0.972
GUUCCGUUGGCGUAAUGGGAACGCGUCUCCCUCCUAAGGAGAAGACGGCGGGUUCGACUCCCGUACGGAACG	≤ 0.5
GUUCCGUUGGCGUAAUGGGAACGCGUCUCCCUCCUAAGGAGAAGACUGCGGGAUCGAGUCCCGUACGGAACG	0.506
GUUCCGUUGGCGUAAUGGGAACGCGUCUCCCUCCUAAGGAGAAGACUGCGGGUUCGAGACCCGUACGGUACG	≤ 0.5
GUUCCGUUGGCGUAAUGGGAACGCGUCUCCCUCCUAAGGAGAAGACUGCGGGUUCGAGCCCCGUACGGCACG	0.658
GUUCCGUUGGCGUAAUGGGAACGCGUCUCCCUCCUAAGGAGAAGACUGCGGGUUCGAGUCCCGAGCUGAACG	0.606
GUUCCGUUGGCGUAAUGGUCCCGCGUCUCCCUCCUAAGGAGAAGACUGCGGGUUCGAGUCCCGUACGGAACG	0.608
